Experimental data reported in ChEMBL document CHEMBL1148626, “Synthesis and biological evaluation of novel, peripherally selective chromanyl imidazolethione-based inhibitors of dopamine beta-hydroxylase” (2006).
The source made the active and inactive calls. The calls are words filed in the database; no cut-off is given here.

How the values were obtained:
[1] = biological target: T1, Dopamine beta-hydroxylase (Homo sapiens) (UniProt P09172); assay: Effect on DBH activity in presence of dopamine by measuring Noradrenaline level; assay type: functional; set-up: concentration or dose not given beside the values
T1 sequence (whole entry): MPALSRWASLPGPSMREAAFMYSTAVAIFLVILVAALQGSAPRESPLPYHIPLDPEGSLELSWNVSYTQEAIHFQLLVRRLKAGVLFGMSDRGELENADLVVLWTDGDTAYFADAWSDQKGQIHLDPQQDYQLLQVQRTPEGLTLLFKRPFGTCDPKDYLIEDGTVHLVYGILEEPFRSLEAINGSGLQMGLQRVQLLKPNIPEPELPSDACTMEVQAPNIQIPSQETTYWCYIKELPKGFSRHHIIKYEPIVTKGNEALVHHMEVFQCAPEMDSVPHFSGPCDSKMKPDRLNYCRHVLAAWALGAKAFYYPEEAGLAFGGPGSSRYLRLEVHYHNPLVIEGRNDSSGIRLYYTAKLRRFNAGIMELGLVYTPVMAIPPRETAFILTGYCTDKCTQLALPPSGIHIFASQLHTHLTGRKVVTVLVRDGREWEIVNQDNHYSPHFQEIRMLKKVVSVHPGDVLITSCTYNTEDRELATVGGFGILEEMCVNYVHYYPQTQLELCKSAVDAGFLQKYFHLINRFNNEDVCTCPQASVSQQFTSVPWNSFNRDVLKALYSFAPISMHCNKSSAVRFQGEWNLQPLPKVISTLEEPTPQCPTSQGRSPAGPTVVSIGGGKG
How it was run: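 Inhibitor at 5 µM in 200 mM sodium acetate pH 5.0 containing N-ethylmaleimide, CuSO4, catalase, pargyline, fumarate and 20 mM ascorbate. Preincubated 20 min at 37 °C, then dopamine added as substrate and reacted 45 min at 37 °C. Stopped with perchloric acid and filtered. Noradrenaline formed quantified by HPLC-ECD (0.75 V). Residual activity given as % of control, mean ± SEM of three experiments.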

[2] = tested on: Mus musculus; assay: Decrease in noradrenaline tissue levels in mice heart at 100 mg/kg, po after 18 hrs; assay type: functional, organism-based; set-up: dose 100 mg/kg; details: NMR1
How it was run: (§1)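 Male NMRI mice housed 10 per cage on a 12 h light/dark cycle at 22 °C. Compound given at 100 mg/kg by oral gavage in water vehicle. Animals decapitated at set times postdose; heart tissue held in 0.2 M perchloric acid for 12 h at 4 °C in the dark, then filtered. NA measured by HPLC with electrochemical detection. Expressed as % of vehicle control, mean ± SEM, n=4 per group.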

[3] = tested on: Mus musculus; assay: Time for maximum effect for noradrenaline tissue reduction at 100 mg/kg, po; assay type: functional, organism-based; set-up: dose 100 mg/kg; details: NMR1
How it was run: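 Mice given 100 mg/kg orally in water by gavage. Heart taken 6, 9, 18 and 24 h postdose and extracted in 0.2 M perchloric acid. Noradrenaline measured by HPLC with electrochemical detection, as % of control without inhibitor. Mean ± SEM, four animals per group. Time of maximum effect taken from the time course.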

[4] = species: Mus musculus; assay: Effect on noradrenaline levels in mouse left ventricle after 9 hrs; assay type: functional, organism-based; details: NMR1, Heart left ventricle
How it was run: (§2)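 Male NMRI mice given test compound or vehicle (water) orally by gavage at a range of doses. At 9 h postdose, decapitation. Tissue (left ventricle or brain parietal cortex) weighed, held in 0.2 M perchloric acid 12 h at 4 °C in the dark, then filtered by centrifugation. Noradrenaline measured by HPLC with electrochemical detection. Value given as % of vehicle control.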

[5] = species: Mus musculus; assay: Decrease in noradrenaline tissue levels in mouse brain parietal cortex after 9 hrs; assay type: functional, organism-based; details: NMR1; how it was run: as §2
[6] = tested on: Mus musculus; assay: Effect on recovery of noradrenaline levels in mice at 100 mg/kg after 24 hrs; assay type: functional; how it was run: as §1
[7] = tested on: Rattus norvegicus; assay: Decrease in noradrenaline tissue levels in rat at 100 mg/kg, po after 9 hrs; assay type: functional, organism-based; set-up: dose 100 mg/kg; details: Wistar
How it was run: (§3)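 Male Wistar rats dosed orally by gavage at 100 mg/kg, with water as vehicle. Killed by decapitation 9 h postdose. Frontal and parietal cortex, left atrium and left ventricle taken, extracted in 0.2 M perchloric acid (12 h, 4 °C, dark) and filtered. Noradrenaline by HPLC-electrochemical detection, as % of control without inhibitor. Mean ± SEM, four animals per group.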

[8] = species: Rattus norvegicus; assay: Decrease in noradrenaline tissue levels in rat brain parietal and frontal cortex; assay type: functional, organism-based; details: Wistar, Cerebral cortex; how it was run: as §3

`CNCCc1c[nH]c(=S)n1[C@H]1COc2c(F)cc(F)cc2C1` was tested, and the Activity [1] was 2.6%.

With `CNCCc1cnc(S)n1[C@H]1COc2ccc(O)cc2C1` the Activity [1] was 15.5%.

`NCCc1cnc(S)n1[C@H]1CCc2c(F)cc(F)cc2C1` was tested, and the Activity [2] was “Active” and the Activity [1] was 1.6%.

With `COc1cc(Cl)cc2c1OC[C@H](n1c(CCN)cnc1S)C2` the Activity [1] was 36.7%.

`CNCCc1cnc(S)n1[C@H]1COc2ccccc2C1` showed an Activity [1] of 2.2%.

`NCCc1cnc(S)n1[C@H]1COc2ccc([N+](=O)[O-])cc2C1` showed an Activity [1] of 94.8%.

`Cl.NCc1c[nH]c(=S)n1[C@H]1CCc2c(F)cc(F)cc2C1` [NEPICASTAT HYDROCHLORIDE] was tested, and the Activity [2] was “Active”, the Tmax [3] was 9 h and the Activity [4] was “Dose-dependent effect”. The Activity [5] was “Dose-dependent effect”, the Activity [6] was 50% and the Activity [7] was “Active”. The Activity [8] was “Active” and the Activity [1] was 0%.

In the case of `NCCc1cnc(S)n1[C@H]1CCc2ccccc2C1`, the Activity [1] was 16.8%.

In the case of `COc1ccc2c(c1)C[C@@H](n1c(CCN)cnc1S)CO2`, the Activity [1] was 54.5%.

`NCCc1cnc(S)n1[C@H]1COc2c(F)cccc2C1` gave an Activity [1] of 6.9%.

`COc1cc(Cl)c2c(c1)C[C@@H](n1c(CCN)cnc1S)CO2` gave an Activity [1] of 94%.

`NCCCc1cnc(S)n1[C@H]1CCc2c(F)cc(F)cc2C1` showed an Activity [1] of 8.1%.

In the case of `NCc1cnc(S)n1[C@H]1COc2c(F)cc(F)cc2C1`, the Activity [2] was “Active” and the Activity [1] was 4.1%.

Work on `COc1ccc2c(c1)CC(n1c(CCN)cnc1S)CS2` (stereo unspecified) yielded an Activity [1] of 99.4%.

Work on `COc1cccc2c1OC[C@H](n1c(CCN)cnc1S)C2` yielded an Activity [1] of 6.9%.

In the case of `NCc1cnc(S)n1[C@H]1COc2ccccc2C1`, the Activity [1] was 0%.

For `NCCc1cnc(S)n1[C@H]1COc2c(cc(F)c(F)c2F)C1`, the Activity [1] was 8.2%.

In the case of `Cl.NCCc1cnc(S)n1[C@H]1COc2c(F)cc(F)cc2C1`, the Activity [2] was “Active”, the Tmax [3] was 9 h and the Activity [4] was “Dose-dependent effect”. For the same compound, the Activity [5] was “inactive”, the Activity [6] was 50% and the Activity [7] was “Active”. The Activity [8] was “inactive” and the Activity [1] was 3.3%.

`NCCc1cnc(S)n1[C@H]1COc2c(O)cccc2C1` was tested, and the Activity [1] was 125%.

Work on `NCCc1cnc(S)n1C1CSc2ccc(O)cc2C1` (stereo unspecified) yielded an Activity [1] of 27.3%.

`COc1ccc2c(c1)C[C@@H](n1c(CCNCc3ccccc3)cnc1S)CO2` was tested, and the Activity [1] was 66%.

In the case of `NCCc1cnc(S)n1[C@H]1COc2ccc(O)cc2C1`, the Activity [1] was 0%.

`NCCc1cnc(S)n1[C@H]1COc2cc(F)c(F)cc2C1` showed an Activity [1] of 9.4%.

For `NCCc1cnc(S)n1[C@@H]1COc2c(F)cc(F)cc2C1`, the Activity [1] was 50.2%.

`Oc1ccc2c(c1)C[C@@H](n1c(CCNCc3ccccc3)cnc1S)CO2` was tested, and the Activity [1] was 4.5%.

In the case of `NCCc1cnc(S)n1[C@H]1COc2c(cccc2[N+](=O)[O-])C1`, the Activity [1] was 53.2%.

In the case of `NCCc1cnc(S)n1[C@H]1COc2cc(Cc3ccccc3)c(O)cc2C1`, the Activity [1] was 86.1%.

With `NCc1cnc(S)n1[C@H]1COc2ccc(O)cc2C1` the Activity [1] was 17.8%.

`NCCc1cnc(S)n1[C@H]1COc2ccc(F)cc2C1` gave an Activity [1] of 8%.

For `NCCc1cnc(S)n1[C@H]1COc2ccccc2C1`, the Activity [1] was 3%.
